Experimental data collected from several papers.
Each line is one published result; the experiments were not run side by side.
Target: Serine/threonine-protein kinase MRCK beta (CDC42BPB, Homo sapiens, UniProt Q9Y5S2)

Compound | assay | conditions | remaining binding
C[C@@H](c1ccc(-n2cnc3c(N)ncnc32)cc1)N1CCc2nn(C)c(Cc3ccccc3)c2C1=O | binding, competition with immobilised ligand | 0.1 µM | 89%
O=C(NCCCN1CCOCC1)c1ccc(Nc2nccc(-c3cc4ccccc4s3)n2)cc1 | binding, competition with immobilised ligand | 1 µM | 100%
N[C@H]1CCN(c2nccc(-c3cnn4ncccc34)n2)C1 | binding | 1 µM | 88%
COc1ncc2cc3ccccc3nc2c1C#N | cell-free assay, competition with immobilised ligand | 5 µM | 100%
COc1cnc(Nc2cccc(S(N)(=O)=O)c2)nc1N1CCN(c2ccccc2)CC1 | binding, competition with immobilised ligand | 1 µM | 99%
c1cnn2ncc(-c3ccnc(N4CCC45COC5)n3)c2c1 | binding | 1 µM | 94%
O=C(NCC1CCOCC1)c1n[nH]cc1NC(=O)c1c(F)cccc1F | binding, competition with immobilised ligand | 1 µM | 95%
CN(C)c1nccc(-c2cnn3ncccc23)n1 | binding | 1 µM | 100%
Cc1cc(-n2nc(Cc3cc(F)cc(C(F)(F)F)c3)nc2C)ccc1C(N)=O | cell-free assay, competition with immobilised ligand | 1 µM | 100%
CNC(=O)[C@@H]1CC[C@@H](n2c(-c3ccc4cnccc4c3)nc3ccc(C(=O)NCc4cccc(C(N)=O)c4)cc32)C1 | binding, competition with immobilised ligand | 1 µM | 100%
Nc1c(C(=O)NCc2ccc(C(=O)NCCCC3CCCCC3)cc2)cnn1-c1ccccc1 | cell-free assay, competition with immobilised ligand | 0.1 µM | 100%
CN(CCCC(F)(F)F)c1nccc(-c2cnn3ncccc23)n1 | binding | 1 µM | 63%
c1cncc(-c2cccc(Nc3nccc(NC4CCCCC4)n3)c2)c1 | binding, competition with immobilised ligand | 10 µM | 99%
CC(C)CC(=O)N1CCc2nc(-c3ccc(Br)cc3)nc(N(C)Cc3ccccc3)c2C1 | cell-free assay, competition with immobilised ligand | 0.1 µM | 99%
O=C(c1ccc(Nc2nccc(-c3cc4ccccc4s3)n2)cc1)N1CCC(N2CCCC2)CC1 | binding, competition with immobilised ligand | 1 µM | 100%
O=C(O)[C@@H]1[C@@H](Cn2nnc3ccccc3c2=O)CC[C@H]1C(=O)c1ccc(OCCC2CCOCC2)cc1 | cell-free assay, competition with immobilised ligand | 1 µM | 96%
CN(c1nccc(-c2cnn3ncccc23)n1)C1CC1 | binding | 1 µM | 86%
COc1ccc2cc(OCC3(C(=O)O)CN(C(=O)c4ccc(F)cc4)C3)ccc2c1 | cell-free assay, competition with immobilised ligand | 1 µM | 100%
CC1CCCN1c1nccc(-c2cnn3ncccc23)n1 (stereo not drawn) | binding | 1 µM | 97%
CNC(=O)c1ccc(Nc2ncc(C(F)(F)F)c(NCc3nccnc3N(C)S(C)(=O)=O)n2)cc1 | cell-free assay, competition with immobilised ligand | 0.1 µM | 90%
O=C(NCCCN1CCOCC1)c1ccc(Nc2ncc(Cl)c(-c3ccc(Cl)s3)n2)cc1 | binding, competition with immobilised ligand | 1 µM | 100%
